Reference: ChEMBL document CHEMBL2046289, “Novel 2-(2-(benzylthio)-1H-benzo[d]imidazol-1-yl)acetic acids: discovery and hit-to-lead evolution of a selective CRTh2 receptor antagonist chemotype” (Bioorg Med Chem Lett, 2012)
Converted amounts (≈) assume the structure as drawn. One block for each compound: values may come before it.

Assays:
[1] = molecular target: T1, Prostaglandin D2 receptor 2 (Homo sapiens, UniProt Q9Y5Y4); test: Antagonist activity at human CRTh2 receptor expressed in HEK293 cells assessed as inhibition of PGD2-induced calcium flux by FLIPR assay; format: functional, cell-based
T1 sequence (Q9Y5Y4 whole entry): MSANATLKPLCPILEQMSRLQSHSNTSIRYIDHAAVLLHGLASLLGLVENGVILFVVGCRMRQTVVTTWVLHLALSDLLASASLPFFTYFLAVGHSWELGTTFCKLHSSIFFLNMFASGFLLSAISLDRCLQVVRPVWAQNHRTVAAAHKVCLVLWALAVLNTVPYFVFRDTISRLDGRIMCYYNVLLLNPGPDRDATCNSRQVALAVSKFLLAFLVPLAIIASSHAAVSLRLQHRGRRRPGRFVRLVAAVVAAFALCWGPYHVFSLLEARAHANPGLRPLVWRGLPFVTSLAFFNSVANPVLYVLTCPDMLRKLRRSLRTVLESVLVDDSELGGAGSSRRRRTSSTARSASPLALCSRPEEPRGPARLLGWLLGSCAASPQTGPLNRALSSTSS

[2] = molecular target: T1, Prostaglandin D2 receptor 2; test: Displacement of [3H]-PGD2 from human CRTh2 receptor expressed in HEK293 cells; format: cell-based
[3] = Volume of distribution at steady state in Wistar rat at 1 mg/kg, iv and 10 mg/kg, po; format: ADME, organism-based; settings: in vivo, read-out: Vdss
Outline: (§1)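 Male Wistar rats, 3 animals per experiment; intravenous dose 1 mg/kg and oral dose 10 mg/kg, each given as a solution.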

[4] = Stability of the compound in simulated intestinal fluid assessed as compound remaining after 4 hrs; format: physicochemical; settings: read-out: Stability
Outline: (§2)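 Compound incubated in simulated gastric fluid for 1 h or simulated intestinal fluid for 4 h; unchanged parent recovered quantified by LC-MS, expressed as % parent remaining.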

[5] = molecular target: T1, Prostaglandin D2 receptor 2; test: Displacement of [3H]-PGD2 from human CRTh2 receptor expressed in HEK293 cells in presence of 0.5% human serum albumin; format: cell-based
[6] = Solubility of the compound in 0.1 M HCl; format: physicochemical; settings: buffer
Cytochrome P450 2D6 = Cytochrome P450 2D6 (Homo sapiens, UniProt P10635); test: Inhibition of CYP2D6; format: ADME
Chain of Cytochrome P450 2D6 (P10635 whole entry): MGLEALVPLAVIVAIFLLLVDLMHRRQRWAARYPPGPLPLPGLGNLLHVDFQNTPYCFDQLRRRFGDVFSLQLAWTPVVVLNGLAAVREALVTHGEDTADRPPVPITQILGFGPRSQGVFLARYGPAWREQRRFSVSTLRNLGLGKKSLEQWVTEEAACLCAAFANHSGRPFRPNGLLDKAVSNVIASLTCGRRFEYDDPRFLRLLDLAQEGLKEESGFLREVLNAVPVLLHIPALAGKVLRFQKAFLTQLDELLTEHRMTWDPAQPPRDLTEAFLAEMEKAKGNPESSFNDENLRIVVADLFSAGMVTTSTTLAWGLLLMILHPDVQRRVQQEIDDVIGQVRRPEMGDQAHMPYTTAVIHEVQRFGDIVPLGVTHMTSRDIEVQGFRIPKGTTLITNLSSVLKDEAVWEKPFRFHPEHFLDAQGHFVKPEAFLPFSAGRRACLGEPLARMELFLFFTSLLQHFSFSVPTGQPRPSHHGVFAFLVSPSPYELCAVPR

[7] = Intrinsic clearance in rat hepatocytes assessed per 10^6 cells; format: ADME, cell-based, Hepatocyte; settings: read-out: CLH
[8] = Clearance in Wistar rat at 1 mg/kg, iv and 10 mg/kg, po; format: ADME, organism-based; settings: in vivo; outline: as §1
[9] = molecular target: T2, Prostaglandin D2 receptor (Homo sapiens, UniProt Q13258); test: Displacement of [3H]-PGD2 from human DP1 receptor expressed in CHO cells; format: cell-based
T2 sequence (Q13258 whole entry): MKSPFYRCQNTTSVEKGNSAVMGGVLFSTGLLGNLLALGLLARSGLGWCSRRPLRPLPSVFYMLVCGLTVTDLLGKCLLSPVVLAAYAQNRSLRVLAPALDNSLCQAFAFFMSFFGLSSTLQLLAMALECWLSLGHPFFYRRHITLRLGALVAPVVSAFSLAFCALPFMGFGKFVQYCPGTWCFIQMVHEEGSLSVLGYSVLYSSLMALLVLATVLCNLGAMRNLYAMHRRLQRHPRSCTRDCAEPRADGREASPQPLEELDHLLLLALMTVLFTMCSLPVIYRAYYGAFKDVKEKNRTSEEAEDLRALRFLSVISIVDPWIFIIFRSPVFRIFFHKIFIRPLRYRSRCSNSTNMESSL

[10] = Solubility of the compound in Tris buffer at pH 9; format: physicochemical
Thromboxane A2 receptor = molecular target: T3, Thromboxane A2 receptor (Homo sapiens, UniProt P21731); test: Antagonist activity at human TP receptor by FLIPR assay; format: functional
T3 sequence (P21731 whole entry): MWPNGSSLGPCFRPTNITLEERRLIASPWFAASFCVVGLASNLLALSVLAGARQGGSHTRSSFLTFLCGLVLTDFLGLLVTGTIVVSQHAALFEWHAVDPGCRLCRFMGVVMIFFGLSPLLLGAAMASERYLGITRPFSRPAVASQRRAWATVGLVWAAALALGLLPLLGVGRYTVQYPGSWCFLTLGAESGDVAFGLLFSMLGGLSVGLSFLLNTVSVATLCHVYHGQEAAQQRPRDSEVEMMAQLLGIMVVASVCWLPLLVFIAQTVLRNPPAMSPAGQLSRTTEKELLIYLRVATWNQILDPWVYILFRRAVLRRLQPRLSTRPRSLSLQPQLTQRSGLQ

Cytochrome P450 3A4 [11] = molecular target: T4, Cytochrome P450 3A4 (Homo sapiens, UniProt P08684); test: Inhibition of CYP3A4 using testosterone as substrate; format: ADME
T4 sequence (P08684 whole entry): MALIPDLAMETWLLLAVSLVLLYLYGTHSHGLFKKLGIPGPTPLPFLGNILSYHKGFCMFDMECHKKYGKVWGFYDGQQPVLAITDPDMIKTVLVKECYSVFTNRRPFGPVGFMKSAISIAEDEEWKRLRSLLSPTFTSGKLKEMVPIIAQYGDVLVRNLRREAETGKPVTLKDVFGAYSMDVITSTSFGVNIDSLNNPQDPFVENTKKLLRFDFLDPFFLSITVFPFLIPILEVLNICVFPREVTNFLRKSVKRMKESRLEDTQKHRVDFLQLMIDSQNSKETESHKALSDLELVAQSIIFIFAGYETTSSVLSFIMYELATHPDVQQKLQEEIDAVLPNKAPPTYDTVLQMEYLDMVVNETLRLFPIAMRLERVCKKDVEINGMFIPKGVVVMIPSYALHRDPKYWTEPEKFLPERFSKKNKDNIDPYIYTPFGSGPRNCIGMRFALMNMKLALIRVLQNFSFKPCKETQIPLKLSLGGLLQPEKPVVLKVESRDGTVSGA

[12] = Stability of the compound in simulated gastric fluid assessed as compound remaining after 1 hr; format: physicochemical; settings: read-out: Stability; outline: as §2
[13] = Oral bioavailability in Wistar rat at 10 mg/kg; format: ADME, organism-based; settings: in vivo; outline: as §1
Cytochrome P450 3A4 [14] = molecular target: T4, Cytochrome P450 3A4; test: Inhibition of CYP3A4 using midazolam as substrate; format: ADME
[15] = AUC in Wistar rat at 10 mg/kg, po; format: ADME, organism-based; design: dose 10 mg/kg, route oral; settings: plasma; outline: as §1
[16] = Lipophilicity, log D of the compound at pH 7.4; format: physicochemical; settings: buffer
[17] = Metabolic stability of the compound in human plasma assessed as compound remaining after 4 hrs; format: ADME, cell-free; settings: read-out: Stability
[18] = Half life in Wistar rat at 1 mg/kg, iv and 10 mg/kg, po; format: ADME, organism-based; settings: in vivo; outline: as §1
[19] = Intrinsic clearance in rat liver microsomes assessed per mg protein; format: ADME, Microsome; settings: read-out: CLH
[20] = Solubility of the compound in phosphate buffer at pH 7; format: physicochemical
Cytochrome P450 2C9 = Cytochrome P450 2C9 (Homo sapiens, UniProt P11712); test: Inhibition of CYP2C9; format: ADME
Chain of Cytochrome P450 2C9 (P11712 whole entry): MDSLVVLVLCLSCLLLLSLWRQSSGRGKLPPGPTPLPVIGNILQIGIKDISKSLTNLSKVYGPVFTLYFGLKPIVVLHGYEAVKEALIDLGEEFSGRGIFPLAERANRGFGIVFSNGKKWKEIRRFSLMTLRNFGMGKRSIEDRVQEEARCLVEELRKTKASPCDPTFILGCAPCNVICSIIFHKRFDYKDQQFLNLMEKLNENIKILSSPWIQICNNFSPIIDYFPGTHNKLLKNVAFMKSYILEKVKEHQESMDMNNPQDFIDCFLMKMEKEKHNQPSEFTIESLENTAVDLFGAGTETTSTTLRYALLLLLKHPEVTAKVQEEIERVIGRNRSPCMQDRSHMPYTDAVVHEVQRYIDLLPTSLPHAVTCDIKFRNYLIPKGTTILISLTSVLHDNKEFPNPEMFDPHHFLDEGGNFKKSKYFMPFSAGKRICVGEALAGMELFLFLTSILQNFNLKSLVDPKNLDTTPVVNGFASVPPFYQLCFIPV

[21] = Intrinsic clearance in human liver microsomes assessed per mg protein; format: ADME, Microsome; settings: read-out: CLH

SMILES: COc1ccc(C(C)=O)cc1CSc1nc2c(F)cccc2n1CC(=O)O
IC50 [1]: 10 nM | IC50 [2]: 5 nM

SMILES: COc1ccc(C(=O)N2CCOCC2)cc1CSc1nc2cc(F)ccc2n1CC(=O)O
IC50 [1]: 91 nM | IC50 [2]: 107 nM

SMILES: COc1ccc(C(C)=O)cc1CSc1nc2cc(C(F)(F)F)ccc2n1CC(=O)O
IC50 [1]: 5 nM | IC50 [2]: 3 nM

SMILES: COc1ccc(C(C)=O)cc1CSc1nc2cc(C=O)ccc2n1CC(=O)O
IC50 [1]: 9 nM | IC50 [2]: 4 nM

SMILES: CC(=O)CC(c1ccccc1)c1c(O)c2ccccc2oc1=O (stereo not given) [WARFARIN]
Vd [3]: 1 L/kg

SMILES: COc1ccc(C(C)=O)cc1CSc1nc2ccccc2n1CC(=O)O
remaining at 4 h [4]: 100% | IC50 [5]: 2 nM | solubility [6]: 575 µg/mL (≈ 1550 µM) | IC50 (Cytochrome P450 2D6): > 50 µM | hepatocyte CLint [7]: 10 µL/min/1e6 cells | clearance [8]: 20 mL/min/kg | IC50 [9]: > 10 µM | solubility [10]: 583 µg/mL (≈ 1570 µM) | IC50 (Thromboxane A2 receptor): > 25 µM | IC50 (Cytochrome P450 3A4 [11]): > 50 µM | remaining at 1 h [12]: 92% | IC50 [1]: 25 nM | IC50 [2]: 8 nM | Vd [3]: 1.1 L/kg | bioavailability [13]: 27% | IC50 (Cytochrome P450 3A4 [14]): 37 µM | AUC [15]: 2360 ng·h/mL | logD [16]: -1.1 | remaining at 4 h [17]: 100% | half-life [18]: 150 min | microsomal CLint [19]: 17 µL/min/mg | solubility [20]: 602 µg/mL (≈ 1630 µM) | IC50 (Cytochrome P450 2C9): 24 µM

SMILES: COc1ccc(C(=O)NCc2ccccc2)cc1CSc1nc2cc(F)ccc2n1CC(=O)O
IC50 [1]: 94 nM | IC50 [2]: 59 nM

SMILES: COc1ccc(C(=O)N2CCc3ccccc32)cc1CSc1nc2cc(F)ccc2n1CC(=O)O
remaining at 4 h [4]: 100% | IC50 [5]: 8 nM | solubility [6]: 158 µg/mL (≈ 321 µM) | IC50 (Cytochrome P450 2D6): > 50 µM | hepatocyte CLint [7]: 12 µL/min/1e6 cells | IC50 [9]: > 10 µM | solubility [10]: 789 µg/mL (≈ 1610 µM) | IC50 (Cytochrome P450 3A4 [11]): 13 µM | remaining at 1 h [12]: 100% | IC50 [2]: 3 nM | IC50 (Cytochrome P450 3A4 [14]): 5 µM | logD [16]: 0.3 | remaining at 4 h [17]: 93% | microsomal CLint [19]: 91 µL/min/mg | solubility [20]: 812 µg/mL (≈ 1650 µM) | IC50 (Cytochrome P450 2C9): 28 µM | microsomal CLint [21]: 2 µL/min/mg

SMILES: CCN(Cc1ccccc1)C(=O)c1ccc(OC)c(CSc2nc3cc(F)ccc3n2CC(=O)O)c1
IC50 [1]: 725 nM | IC50 [2]: 495 nM

SMILES: COc1ccc(C(C)=O)cc1CSc1nc2cc(S(C)(=O)=O)ccc2n1CC(=O)O
IC50 [1]: 50 nM | IC50 [2]: 41 nM

SMILES: CC(=O)Oc1ccccc1C(=O)O [ASPIRIN]
Vd [3]: 1 L/kg

SMILES: COc1ccc(C(C)=O)cc1CSc1nc2cc(C(C)=O)ccc2n1CC(=O)O
IC50 [1]: 63 nM | IC50 [2]: 33 nM

SMILES: COc1ccc(C(=O)c2ccccc2)cc1CSc1nc2cc(F)ccc2n1CC(=O)O
IC50 [1]: 4 nM | IC50 [2]: 1.7 nM

Continued, values first:

IC50 [1]: 12 nM | IC50 [2]: 9 nM
SMILES: CCCCOc1ccc(C(C)=O)cc1CSc1nc2cc(F)ccc2n1CC(=O)O

IC50 [1]: 130 nM | IC50 [2]: 72 nM
SMILES: CCN(CC)C(=O)c1ccc(OC)c(CSc2nc3cc(F)ccc3n2CC(=O)O)c1

IC50 [1]: 9 nM | IC50 [2]: 5 nM
SMILES: CCCOc1ccc(C(C)=O)cc1CSc1nc2cc(F)ccc2n1CC(=O)O

remaining at 4 h [4]: 100% | IC50 [5]: 14 nM | solubility [6]: 484 µg/mL (≈ 1250 µM) | IC50 (Cytochrome P450 2D6): > 50 µM | hepatocyte CLint [7]: 20 µL/min/1e6 cells | clearance [8]: 36 mL/min/kg | IC50 [9]: > 10 µM | solubility [10]: 583 µg/mL (≈ 1500 µM) | IC50 (Thromboxane A2 receptor): > 25 µM | IC50 (Cytochrome P450 3A4 [11]): 15 µM | remaining at 1 h [12]: 95% | IC50 [1]: 5 nM | IC50 [2]: 2 nM | Vd [3]: 1.2 L/kg | bioavailability [13]: 19% | IC50 (Cytochrome P450 3A4 [14]): 10 µM | AUC [15]: 919 ng·h/mL | logD [16]: -0.8 | remaining at 4 h [17]: 100% | half-life [18]: 54 min | microsomal CLint [19]: 60 µL/min/mg | solubility [20]: 399 µg/mL (≈ 1030 µM) | IC50 (Cytochrome P450 2C9): > 50 µM | microsomal CLint [21]: 13 µL/min/mg
SMILES: COc1ccc(C(C)=O)cc1CSc1nc2cc(F)ccc2n1CC(=O)O

IC50 [1]: 5 nM | IC50 [2]: 4 nM
SMILES: CCOc1ccc(C(C)=O)cc1CSc1nc2cc(F)ccc2n1CC(=O)O

remaining at 4 h [4]: 78% | IC50 [5]: 81 nM | solubility [6]: 670 µg/mL (≈ 1500 µM) | IC50 (Cytochrome P450 2D6): > 50 µM | hepatocyte CLint [7]: 6 µL/min/1e6 cells | IC50 [9]: > 10 µM | solubility [10]: > 750 µg/mL | IC50 (Cytochrome P450 3A4 [11]): 7 µM | remaining at 1 h [12]: 94% | IC50 [1]: 15 nM | IC50 [2]: 16 nM | IC50 (Cytochrome P450 3A4 [14]): 4 µM | logD [16]: 0.1 | remaining at 4 h [17]: 100% | microsomal CLint [19]: 60 µL/min/mg | solubility [20]: 719 µg/mL (≈ 1610 µM) | IC50 (Cytochrome P450 2C9): 6 µM | microsomal CLint [21]: 7 µL/min/mg
SMILES: CCCCNC(=O)c1ccc(OC)c(CSc2nc3cc(F)ccc3n2CC(=O)O)c1
